T cell HTS: T cell immune modulators affecting CD8 T cell-vesicle binding. response (vesicle binding), % at 7 µM. 330,000 tested, 0.068% active. 2C CD8+ T cell-vesicle binding, flow cytometry; stronger effect = lower value;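 active means response, share of CD8 T cells binding vesicles, and their 90th percentile fluorescence all below set limits, cut at about 80% in these data, passing the limit was not always enough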;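 further: values below 100% mean blocked vesicle binding to the CD8+ T cells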
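Assay system: 2C TCR transgenic mouse naive CD8+ T cells, MACS-purified | Read-out: CD8+ gate FL2 mean fluorescence as % of same-row positive control | Signal: High-throughput flow cytometry with anti-B7-1 and anti-CD8 staining | Timing: Binding step 1.5 h, 37 °C, antibody labelling 20 min, ice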
Rin1-Abl PPI inh: inhibitors of human Rin1-Abl protein interaction. P00519+Q13671. TR-FRET Rin1/Abl binding, biochemical. inhibition, % at 7.35 µM. 360,000 tested, 0.4% active. AID 588664; in the data active means inhibition above about 5%, passing the limit was not always enough
SKN-1 inh: C. elegans SKN-1 inhibition | inhibition, % at 21.8 µM | C. elegans VP596 Pgst-4::GFP/RFP ratio, acrylamide-induced, 24 h | AID 624304 | 360,000 tested, 0.49% active;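 active means interference check ratio from 0.5 to 1.5 plus GFP to RFP signal ratio inhibition reaching or exceeding a fixed threshold, cut at about 30% in these data, passing the limit was not always enough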
Myeloid diff MLP: promotes myeloid progenitor differentiation. 360,000 tested, 1% active. calls only at 10 µM. ER-HoxA9 myeloid progenitors, lysozyme-GFP differentiation, flow cytometry;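 active means normalized GFP-positive differentiation at or above the plate's own cutoff, the solvent-only control mean plus 3 SD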;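 further: cells exposed to compound for four days before flow analysis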
Rce1 inhib: blocks yeast Ras-converting enzyme | Q03530 | yeast membranes, quenched prenylated peptide cleavage fluorescence | calls only | 290,000 tested, 0.27% active | AID 2563;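 active means fall in fluorescence gain of 50% or more versus controls, with final raw signal at or below 3038400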
Target sequence (Q03530 whole entry, looked up): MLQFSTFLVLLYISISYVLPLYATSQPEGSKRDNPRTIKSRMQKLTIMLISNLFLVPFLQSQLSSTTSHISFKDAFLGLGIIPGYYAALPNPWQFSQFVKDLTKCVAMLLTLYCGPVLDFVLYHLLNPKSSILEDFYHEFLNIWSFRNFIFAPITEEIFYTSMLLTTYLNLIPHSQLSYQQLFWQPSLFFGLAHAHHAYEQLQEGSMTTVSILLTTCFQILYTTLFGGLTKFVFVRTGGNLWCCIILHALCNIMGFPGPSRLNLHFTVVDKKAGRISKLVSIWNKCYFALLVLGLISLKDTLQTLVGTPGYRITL
GRK2 aptamer HTS: inhibitors of human GRK2 displacing RNA aptamer; bead flow cytometry, FAM-aptamer displacement from GRK2; inhibition of aptamer binding, % at 10 µM; 330,000 tested, 0.59% active;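 active means inhibition of aptamer binding above 40%, roughly 3 SD of noise, on plates passing a quality check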;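 further: median bead fluorescence of bound FAM aptamer so fluorescent compounds give negative values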
Numbers stand for hits; - = inactive; ? = inconclusive; . = no result shown; + = active, no number; ! = repeats disagree. Most compounds without a hit are left out; they make up all but 2.6% or so of the library.

SMILES | T cell HTS | Rin1-Abl PPI inh | SKN-1 inh | Myeloid diff MLP | Rce1 inhib | GRK2 aptamer HTS
N#Cc1ccsc1NC(=O)CSc1ncnc2ccccc12 | - | - | - | + | - | -
CC(=O)c1ccc(OCCCC(=O)N(CCC2=CCCCC2)c2c(N)n(Cc3ccccc3)c(=O)[nH]c2=O)cc1 | - | - | - | - | - | -
CCOc1ccc(OCCCC(=O)N2CCN(S(=O)(=O)c3ccc(Cl)cc3)CC2)cc1 | - | 58 | - | - | - | -
Cn1c(Cn2c(=O)sc3ccccc32)nnc1SCC(=O)NC1CCCC1 | - | - | - | - | - | -
Cc1ccc(-c2cc(-c3ccco3)c3c(N)c(C(=O)NN)oc3n2)cc1 | - | - | - | + | - | -
CC1(C(=O)OCC(=O)NCCNC(=O)COC(=O)C2(C)CC2(Cl)Cl)CC1(Cl)Cl (centres undefined) | - | - | - | - | - | -
Cc1ccc(Nc2nc(CSc3nnc(-c4cccs4)o3)cs2)cc1 | - | - | 35.0 | - | - | -
C/C=C(\C)C(=O)Nc1cccc(C2=NOC3(C2)C[C@@H](C(N)=O)N(C(=O)c2ccccc2C(=O)c2ccccc2)C3)c1 (some centres undefined) | - | - | - | - | - | -
Cc1c(C)n(C)c2ccc(C(=O)NCCCN(C)C3CCCCC3)cc12 | - | - | 37.8 | - | - | -
COc1ccc(N(CC(=O)Nc2ccc(F)cc2F)S(=O)(=O)c2c(C)nn(C)c2C)cc1 | - | - | - | - | - | -
COc1ccc(/C=C2/C(=O)N(c3ccccc3)N=C2C)cc1 | - | 8.1 | - | - | - | -
Cc1cccc(N(C)C(=O)c2cc(S(=O)(=O)N3CCc4ccccc43)cn2C)c1 | - | - | - | + | - | -
COc1ccc(C(=O)CC(=O)c2ccc(OC)cc2)cc1 | - | - | - | - | - | -
CCOC(=O)C1(C)CCN1C(=O)c1ccccc1 (centres undefined) | . | - | - | - | . | .
CN1CCN(CCNC(=O)c2ccc3nc(-c4ccc(F)cc4)c(-c4ccc(F)cc4)nc3c2)CC1 | - | - | - | - | - | -
Cn1nc(-c2ccccn2)nc2c(=O)n(C)c(=O)nc1-2 | - | 41.8 | - | ? | - | -
CS(=O)(=O)N(CC(=O)Nc1ccc(CC#N)cc1)c1ccc(C23CC4CC(CC(C4)C2)C3)cc1 | - | - | - | + | - | -
CCCCN(C)CCNC(=O)c1cc2c(-c3ccccc3F)nn(C)c2s1 | - | - | - | + | - | -
CN(C)C(CNC(=O)C1CCN(S(=O)(=O)c2cc(Cl)ccc2Cl)CC1)Cc1ccccc1 (centres undefined) | . | - | - | - | . | .
CS(=O)(=O)N1CCN(Cc2ccc([N+](=O)[O-])cc2)CC1 | - | - | - | - | - | -
CCn1c2ccccc2c2cc(/C=N/NC(=O)c3ccc(O)cc3)ccc21 | - | - | - | - | + | -
CC(=O)c1sc2nc(-c3cccs3)cc(C(F)(F)F)c2c1N | - | - | - | + | - | -
C=C(C)C(=O)Nc1cccc(C2=NOC3(C2)C[C@H](C(N)=O)N(C(=O)CC)C3)c1 (some centres undefined) | - | - | - | - | - | 72
c1cc(-c2cccs2)nc(-c2cccs2)c1 | - | - | - | - | . | -
CCOc1ccc(/C=N/NC(=O)Cn2ccnc2C)cc1 | - | - | - | - | - | -
SMILES | T cell HTS | Rin1-Abl PPI inh | SKN-1 inh | Myeloid diff MLP | Rce1 inhib | GRK2 aptamer HTS
COc1cc(NC(=O)c2ccc(N)nc2)cc(C(=O)Nc2cccc(C(F)(F)F)c2)c1 | - | - | - | +! | - | -
O=C(NCC1CC1)c1ccc(Nc2nc3ccc(Br)cc3[nH]2)cc1 | - | - | - | - | + | -
COc1ccc(CSc2nnc(SCc3ccc([N+](=O)[O-])cc3)s2)cc1 | - | - | - | - | - | -
COc1ccc(CC(=O)NCC(=O)NCc2cc(=O)n(C)c(=O)n2C)cc1 | - | - | - | - | - | -
O=C(Cc1cccs1)N[C@@H]1c2ccccc2CC[C@H]1OCc1ccccc1 | . | - | - | - | . | -
O=C(COC(=O)c1cc(S(=O)(=O)N2CCOCC2)c(Cl)cc1Cl)c1ccc[nH]1 | - | - | - | - | . | -
CCCCNC(=O)/C(C#N)=C/c1ccc2c(c1)OCCO2 | 0.0 | - | - | - | - | -
CCc1nnc(NC(=O)CCc2ccccc2OC)s1 | - | - | - | + | - | -
C=CCn1c(=NC(=O)c2ccc(S(=O)(=O)N3CCCc4ccccc43)cc2)sc2cc(S(N)(=O)=O)ccc21 | - | - | - | - | - | -

Screening results (PubChem)
